The record followed here is ChEMBL document CHEMBL3763060, “Synthesis and evaluation of analogs of the phenylpyridazinone NPD-001 as potent trypanosomal TbrPDEB1 phosphodiesterase inhibitors and in vitro trypanocidals” (Bioorg Med Chem, 2016).

Structures are written as SMILES.

The IC50 is the midpoint of a concentration-inhibition curve. As a reminder, the solubility is how much of the substance goes into solution per volume. Read a high solubility as a readily soluble substance. For orientation: EC50 means the concentration giving half of the maximal effect. What is called CC50 is the concentration that lowers cell viability or growth by half.

The target of data set [1] is T1, Class 1 phosphodiesterase PDEB1 (Trypanosoma brucei, UniProt Q8WQX9).
T1 sequence (Q8WQX9 whole entry): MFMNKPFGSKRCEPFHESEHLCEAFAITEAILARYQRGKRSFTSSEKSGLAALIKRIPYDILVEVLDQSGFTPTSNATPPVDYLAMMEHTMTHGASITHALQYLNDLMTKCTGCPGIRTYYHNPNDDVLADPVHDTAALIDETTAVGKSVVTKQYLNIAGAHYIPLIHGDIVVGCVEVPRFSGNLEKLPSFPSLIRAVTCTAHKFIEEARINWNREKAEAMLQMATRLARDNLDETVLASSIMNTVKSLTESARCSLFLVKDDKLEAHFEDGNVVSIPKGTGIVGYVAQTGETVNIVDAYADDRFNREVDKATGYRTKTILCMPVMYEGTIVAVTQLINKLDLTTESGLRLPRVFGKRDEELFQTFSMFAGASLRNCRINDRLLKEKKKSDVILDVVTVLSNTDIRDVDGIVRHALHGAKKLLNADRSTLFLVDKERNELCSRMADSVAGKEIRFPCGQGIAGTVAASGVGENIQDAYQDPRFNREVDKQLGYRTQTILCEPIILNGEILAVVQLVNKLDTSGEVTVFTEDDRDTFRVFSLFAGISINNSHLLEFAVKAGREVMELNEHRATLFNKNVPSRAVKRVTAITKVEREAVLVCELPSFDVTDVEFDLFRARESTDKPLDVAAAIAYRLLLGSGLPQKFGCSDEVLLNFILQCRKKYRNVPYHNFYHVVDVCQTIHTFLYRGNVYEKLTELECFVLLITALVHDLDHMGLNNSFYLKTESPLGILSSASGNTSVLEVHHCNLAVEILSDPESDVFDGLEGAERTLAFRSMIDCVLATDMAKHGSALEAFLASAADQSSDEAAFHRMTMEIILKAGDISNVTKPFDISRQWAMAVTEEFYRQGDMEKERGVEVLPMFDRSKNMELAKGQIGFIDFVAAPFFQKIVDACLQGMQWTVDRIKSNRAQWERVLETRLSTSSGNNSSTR
In words: Inhibition of recombinant Trypanosoma brucei PDEB1 using [3H]-cAMP as substrate after 15 mins by scintillation proximity assay. A digest of the protocol: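 Inhibition of TbrPDEB1-mediated [³H]-cAMP hydrolysis was read by scintillation proximity assay. Each analog was run in at least two independent experiments.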
Background: In a scintillation proximity assay essentially only radioactivity close to the scintillant gives light.

Data set [2] is described as follows: Selectivity index, ratio of CC50 for human MRC5 cells to EC50 for suramin-sensitive Trypanosoma brucei brucei Squib427. In kind it is toxicity, cell-based. The following applies: read-out: Ratio CC50/EC50. In outline:
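The index was calculated as CC₅₀ in MRC-5 fibroblasts divided by EC₅₀ against T. b. brucei. Both came from parallel assays in Hirumi-9 medium with 10% FCS at 37 °C and 5% CO₂, each n = 2.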

Data set [3] in a line: Solubility of compound in 0.05 M phosphate buffer at pH 7.4. In kind it is physicochemical.
The subject of data set [4] is Trypanosoma brucei brucei. In words: Antitrypanosomal activity against suramin-sensitive Trypanosoma brucei brucei Squib427 assessed as inhibition of parasite growth. Format: functional, organism-based. In outline:
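Bloodstream-form trypomastigotes of Squib-427 were grown at 37 °C and 5% CO₂ in Hirumi-9 medium with 10% FCS. Compounds came from 20 mM DMSO stocks, pre-diluted 2- or 4-fold serially in DMSO, then diluted in demineralized water; final DMSO was <1%. Results were reported as −logEC₅₀ with n = 2.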

For data set [5], the target named is 3',5'-cyclic-AMP phosphodiesterase 4B (Homo sapiens, UniProt Q07343). Kind of data set: Inhibition of full length human recombinant PDE4B1 using [3H]-cAMP as substrate by scintillation proximity assay.
3',5'-cyclic-AMP phosphodiesterase 4B, sequence (Q07343 whole entry): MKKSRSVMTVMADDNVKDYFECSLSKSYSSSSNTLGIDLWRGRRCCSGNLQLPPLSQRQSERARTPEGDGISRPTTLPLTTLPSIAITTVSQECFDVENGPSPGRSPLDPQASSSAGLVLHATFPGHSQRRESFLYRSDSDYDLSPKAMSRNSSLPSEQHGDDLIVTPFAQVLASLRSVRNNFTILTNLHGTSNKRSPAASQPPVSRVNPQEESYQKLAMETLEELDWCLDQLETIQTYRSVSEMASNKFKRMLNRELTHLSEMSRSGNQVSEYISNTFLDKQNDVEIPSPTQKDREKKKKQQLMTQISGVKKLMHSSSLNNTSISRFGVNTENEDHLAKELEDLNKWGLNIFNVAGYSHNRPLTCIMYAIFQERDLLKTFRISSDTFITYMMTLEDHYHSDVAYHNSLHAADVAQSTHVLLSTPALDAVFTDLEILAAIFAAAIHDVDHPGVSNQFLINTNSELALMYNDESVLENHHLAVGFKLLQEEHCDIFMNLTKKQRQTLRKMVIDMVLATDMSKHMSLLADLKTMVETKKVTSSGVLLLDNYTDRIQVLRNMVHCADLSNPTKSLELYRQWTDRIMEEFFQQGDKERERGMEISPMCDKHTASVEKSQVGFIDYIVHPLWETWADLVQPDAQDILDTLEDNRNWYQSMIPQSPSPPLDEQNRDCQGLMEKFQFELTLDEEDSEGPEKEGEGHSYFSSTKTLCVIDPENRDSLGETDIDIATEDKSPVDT
The nature of data set [6]: Selectivity ratio of IC50 for Trypanosoma brucei recombinant PDEB1 to IC50 for full length human recombinant PDE4B1.
Data set [7] is described as follows: Cytotoxicity against human MRC5 cells assessed as growth inhibition. Format: cell-based. A digest of the protocol: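 MRC-5 fibroblasts were grown at 37 °C and 5% CO₂ in Hirumi-9 medium with 10% FCS. Compounds came from 20 mM DMSO stocks, serially pre-diluted 2- or 4-fold in DMSO, then in demineralized water; final DMSO was <1%. Results were reported as −logCC₅₀ with n = 2.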

For the molecule `COc1ccc(C2=NN(C3CCCCCC3)C(=O)CC2)cc1OC`, the IC50 in data set [1] was 10000 nM.

With `COc1ccc(-c2nn(C3CCCCCC3)c(=O)c3ccccc23)cc1OC`, in data set [1], the IC50 is more than 10000 nM.

For `COc1ccc(C2=NN(C3CCCCCC3)C(=O)[C@@H]3CC=CC[C@H]23)cc1OCCCCOc1ccc(-c2nnnn2C)cc1` (racemic), the values for the IC50 in data set [1] and in data set [5] were 10 nM and 0.631 nM, respectively. In addition, in data set [2], the selectivity ratio was more than 125. Also, the solubility in data set [3] was less than 2 µM. Further, the EC50 in data set [4] was 501 nM. Moreover, the Ratio IC50 in data set [6] stood at 16. In addition, in data set [7], the CC50 was more than 63100 nM.

As for `COc1ccc(C2=NN(C3CCCCCC3)C(=O)[C@@H]3CC=CC[C@H]23)cc1OCCCCOc1ccc(C(=O)O)cc1` (racemic), the IC50 was 316 nM in data set [1] and 0.316 nM in data set [5]. In addition, the Ratio IC50 in data set [6] stood at 1000.

Regarding `COCCOc1cc(C2=NN(C3CCCCCC3)C(=O)[C@@H]3CC=CC[C@H]23)ccc1OC` (racemic), the IC50 in data set [1] is 79.4 nM. Besides, the selectivity ratio in data set [2] is 32. Moreover, the EC50 in data set [4] was 794 nM. Moreover, the CC50 in data set [7] is 25100 nM.

Take `COc1ccc(C2=NN(C3CCCCCC3)C(=O)[C@@H]3CC=CC[C@H]23)cc1OC` (racemic): the IC50 in data set [1] was 316 nM; in data set [5], 0.631 nM. For the same molecule, the Ratio IC50 in data set [6] is 501.

Take `COc1ccc(C2=NN(C3CCCCCC3)C(=O)[C@@H]3CCCC[C@H]23)cc1OC` (racemic): the IC50 in data set [1] was 1580 nM.

As for `COc1ccc(C2=NN(C3CCCCCC3)C(=O)[C@@H]3CC=CC[C@H]23)cc1` (racemic), the IC50 in data set [1] is 3980 nM.

Regarding `COc1ccc(C2=NN(C3CCCCCC3)C(=O)[C@@H]3CC=CC[C@H]23)cc1OCCCCn1cnc2ncncc21` (racemic), the results for the IC50 in data set [1] and in data set [5] were 15.8 nM and 1.58 nM, respectively. Moreover, the selectivity ratio in data set [2] worked out at 200. Moreover, in data set [4], the EC50 was 200 nM. For the same molecule, in data set [6], the Ratio IC50 came out at 10. Moreover, the CC50 in data set [7] was 39800 nM.

Regarding `COc1ccc(C2=NN(C(C)C)C(=O)[C@@H]3CCCC[C@H]23)cc1OC` (racemic), the IC50 in data set [1] is 2000 nM.

Consider `COc1cccc(C2=NN(C3CCCCCC3)C(=O)[C@@H]3CC=CC[C@H]23)c1` (racemic), for which the IC50 in data set [1] was 100000 nM.

On to `COc1ccc(C2=NN(C3CCCCCC3)C(=O)[C@@H]3CC=CC[C@H]23)cc1OCc1ccccn1` (racemic), for which the IC50 in data set [1] is 100 nM.

Regarding `COc1ccc(C2=NN(C3CCCCCC3)C(=O)[C@@H]3CC=CC[C@H]23)cc1OCCCCCc1ccccc1` (racemic), the 50% inhibitory concentration (IC50) in data set [1] was 63.1 nM. For the same molecule, the selectivity ratio in data set [2] was more than 13. Also, the EC50 in data set [4] is 5010 nM. In addition, the CC50 in data set [7] is more than 63100 nM.

Consider `COc1ccc(C2=NN(C3CCCCCC3)C(=O)[C@@H]3CC=CC[C@H]23)cc1OCCCCOc1ccc(-n2ccnc2)cc1` (racemic), for which the IC50 in data set [1] was 12.6 nM; in data set [5], 0.2 nM. Also, in data set [2], the selectivity ratio turned out to be 40. Further, the EC50 in data set [4] was 1000 nM. Further, in data set [6], the Ratio IC50 stood at 63. Also, the CC50 in data set [7] is 39800 nM.

For the molecule `COc1ccc(C2=NN(C3CCCCCC3)C(=O)[C@@H]3CC=CC[C@H]23)cc1OCCCCOc1ccc(-c2nnn(C)n2)cc1` (racemic), the IC50 in data set [1] is 3.16 nM; in data set [5] it was 0.501 nM. For the same molecule, the selectivity ratio in data set [2] was more than 251. In data set [3], this molecule gave a solubility of less than 2 µM. Besides, the EC50 in data set [4] was 251 nM. Besides, the Ratio IC50 in data set [6] is 6. The CC50 in data set [7] is more than 63100 nM.

As for `COc1ccc(C2=NN(C3CCCCCC3)C(=O)[C@@H]3CC=CC[C@H]23)cc1OCc1cccc(OC)c1OC` (racemic), the IC50 in data set [1] was 79.4 nM. Moreover, in data set [2], the selectivity ratio came out at 2.5. Also, the EC50 in data set [4] was 1580 nM. The 50% cytotoxic concentration (CC50) in data set [7] was 3980 nM.

Take `COc1cc(COc2cc(C3=NN(C4CCCCCC4)C(=O)[C@@H]4CC=CC[C@H]34)ccc2OC)cc(OC)c1` (racemic): the IC50 in data set [1] is 126 nM. Besides, the selectivity ratio in data set [2] was 12.6. Further, the EC50 in data set [4] was 1000 nM. Besides, the half-maximal cytotoxic concentration (CC50) in data set [7] is 12600 nM.

For the molecule `COc1ccc(C2=NN(C3CCCCCC3)C(=O)[C@@H]3CC=CC[C@H]23)cc1OCCO` (racemic), the IC50 in data set [1] is 100 nM. The selectivity ratio in data set [2] worked out at 16. Moreover, the EC50 in data set [4] is 2000 nM. Moreover, the CC50 in data set [7] was 31600 nM.

For the molecule `COc1ccc(C2=NN(C3CCCCCC3)C(=O)[C@@H]3CC=CC[C@H]23)cc1OCCc1ccc(N(C)C)cc1` (racemic), the IC50 in data set [1] was 63.1 nM. The selectivity ratio in data set [2] is more than 63. In addition, the EC50 in data set [4] was 1000 nM. In addition, the CC50 in data set [7] was more than 63100 nM.

Turning to `COc1ccc(C2=NN(C3CCCCCC3)C(=O)[C@@H]3CC=CC[C@H]23)cc1OCc1ccncc1` (racemic), in data set [1], the IC50 is 158 nM. Further, in data set [2], the selectivity ratio is 12.6. Moreover, the EC50 in data set [4] was 1260 nM. Moreover, in data set [7], the CC50 is 15800 nM.

Take `COc1ccc(CCOc2cc(C3=NN(C4CCCCCC4)C(=O)[C@@H]4CC=CC[C@H]34)ccc2OC)cc1` (racemic): the IC50 in data set [1] is 63.1 nM. In data set [2], the selectivity ratio is more than 50. The EC50 in data set [4] is 1260 nM. For the same molecule, in data set [7], the CC50 was more than 63100 nM.

`COc1ccc(C2=NNC(=O)[C@@H]3CC=CC[C@H]23)cc1OC` (racemic): in data set [1], the IC50 was 12600 nM.
